Compound activity deposited in PubChem by several laboratories.
CAL PDZ FP-1: inhibitors of human CAL PDZ peptide binding; AID 504414; purified CAL PDZ, TMR-peptide fluorescence polarization, 1 h; inhibition, % at 20 µM; hit rate 0.02% among 330,000; Q9HD26;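 active = highest replicate inhibition of at least 40%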;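 also: plate controls were DMSO neutral control wells for no effect and unlabeled competitor peptide control wells for full effect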
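Assay system – tagged CAL PDZ protein CerCALP, purified · Timing – 1 h at RT · Compound – single point, 20 µM · Measured by – fluorescence polarization from S- and P-plane intensities, G-factor corrected · Evaluation – inhibition from polarization loss · Probe or stimulus – TMR reporter peptide T*-PRC34 · Buffer or medium – pH 7.4 phosphate-saline buffer, reducing agent, detergent, IgG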
ERAP1 inh: ERAP1 (human) enzyme inhibition; inhibition, % at 10.7 µM; AID 652197; Q9NZ08; recombinant ERAP1, Leu-AMC fluorescence, 60 min; hit rate 0.15% among 340,000;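 active = mean replicate inhibition of at least 30%, or all replicates individually reaching that 30% level; inactive = mean below 30% and not every replicate reaching it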;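 also: 0% = neutral control wells and 100% = L-leucinethiol positive control wells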
PDI turbidity: blocks human protein disulfide isomerase activity; inhibition, % at 10 µM; P07237; hit rate 0.052% among 350,000; PDI insulin aggregation turbidity, A650, 90 min;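 active = mean inhibition across replicates of 30% or more, whatever share of single replicates reach that level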
Target sequence (P07237 whole entry, looked up): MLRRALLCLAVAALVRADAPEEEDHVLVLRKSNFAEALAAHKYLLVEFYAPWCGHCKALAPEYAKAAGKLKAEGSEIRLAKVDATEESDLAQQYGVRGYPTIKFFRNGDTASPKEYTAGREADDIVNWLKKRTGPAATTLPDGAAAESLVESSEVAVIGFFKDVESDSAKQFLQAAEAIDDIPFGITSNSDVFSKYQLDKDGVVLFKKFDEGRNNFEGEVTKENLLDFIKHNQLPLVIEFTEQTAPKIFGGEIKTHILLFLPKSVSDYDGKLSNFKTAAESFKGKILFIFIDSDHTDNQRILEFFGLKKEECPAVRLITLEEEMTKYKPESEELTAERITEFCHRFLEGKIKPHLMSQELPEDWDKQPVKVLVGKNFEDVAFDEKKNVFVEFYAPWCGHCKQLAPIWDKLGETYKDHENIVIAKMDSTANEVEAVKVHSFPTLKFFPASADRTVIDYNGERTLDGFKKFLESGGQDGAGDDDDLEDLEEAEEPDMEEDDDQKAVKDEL
Rin1 Abl inh: human Rin1-Abl interaction inhibition | P00519+Q13671 | TR-FRET Rin1/Abl binding, biochemical | inhibition, % at 7.35 µM | hit rate 0.4% among 360,000 | AID 588664; in the data active = inhibition above about 5%, passing the limit was not always enough
ERp5 block: inhibitors of human ERp5; hit rate 0.05% among 350,000; inhibition, % at 9.99 µM; ERp5 insulin aggregation, absorbance 650 nm, 90 min; Q15084;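 active = mean replicate inhibition above about 25%, with every replicate also reaching it, limit read from the data, passing the limit was not always enough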
CAL PDZ FP-2: CAL PDZ (human) peptide binding inhibition; Q9HD26; purified CAL PDZ, TMR-peptide fluorescence polarization, 1 h; inhibition, % at 24.9 µM; hit rate 0.92% among 300,000; AID 602252;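 active = mean inhibition of at least 30% with at least half of replicates also reaching 30%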;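 also: 0% = DMSO neutral control and 100% = excess unlabeled competitor peptide PRC23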
The depositor's hits bear a star; · = not tested or not shown; + = active, no number; ! = not confirmed by another sample. A selection: hits, their analogues and other compounds. The true share with any hit is near 1.1%.

SMILES | CAL PDZ FP-1 | ERAP1 inh | PDI turbidity | Rin1 Abl inh | ERp5 block | CAL PDZ FP-2
Cc1cccc(NC(=O)CSCC(=O)Nc2ccc(N3CCOCC3)cc2N2CCOCC2)c1 | 0 | 0 | -1 | 0 | -2 | 89*
Cc1cc(C)n2nc(SCc3cccc(S(=O)(=O)N(C)C)c3)nc2n1 | · | -3 | -5 | 4 | -3 | 43*
Cc1ccc(C(=O)CSc2nnc(C3CC3)n2C2CC2)s1 | 0 | -1 | 3 | 0 | -1 | 63*
O=C(c1cccc(F)c1)N1CCCCN2[C@H](CO)[C@@H](c3ccc(-c4ccc(F)cc4)cc3)[C@H]2C1 | · | -3 | · | · | 4 | ·
CO[C@H]1CN(C)C(=O)c2ccc(NC(=O)Nc3ccc4c(c3)OCO4)cc2OC[C@@H](C)NC[C@@H]1C | · | 1 | · | · | -1 | ·
C[C@@H]1CN([C@@H](C)CO)C(=O)c2cc(Br)cnc2O[C@H]1CN(C)Cc1cccc(F)c1 | · | 1 | · | · | 37*! | ·
CCCCCCCCNC(=O)CC(NS(=O)(=O)c1ccc(NC(C)=O)cc1)C(C)C (centres undefined) | -2 | · | 4 | 1 | · | -1
Cc1ccc(S(=O)(=O)N(C)C[C@@H]2Oc3ccc(NC(=O)NC4CCCCC4)cc3CC(=O)N([C@@H](C)CO)C[C@@H]2C)cc1 | · | 0 | · | · | -1 | ·
C[C@@H]1CN([C@@H](C)CO)C(=O)c2cc(NC(=O)Nc3ccc4c(c3)OCO4)ccc2O[C@@H]1CN(C)Cc1ccc(C(=O)O)cc1 | · | 1 | · | · | 39* | ·
O=C(Nc1ccc2c(c1)[C@H]1C[C@@H](CC(=O)N3CCOCC3)O[C@H](CO)[C@H]1O2)C1CCOCC1 | · | 3 | · | · | -2 | ·
CN1C(=O)c2cc(NC(=O)Nc3cccc(Cl)c3)ccc2OC[C@H]2O[C@H](CC(=O)O)CC[C@@H]21 | · | -4 | · | · | -2 | ·
COc1ccc(NC(=O)N(C)C[C@@H]2OCCCC[C@H](C)Oc3ccc(NC(=O)Nc4c(C)noc4C)cc3C(=O)N([C@@H](C)CO)C[C@H]2C)cc1 | · | -2 | · | · | 9 | ·
CCCNC(=O)c1ccccc1NS(=O)(=O)c1ccc2c(c1)OCCO2 | -2 | · | 2 | -2 | · | 69*
CC(C)NC(=O)N(C)C[C@H]1OCCCC[C@@H](C)Oc2ccc(NS(=O)(=O)c3ccc(F)cc3)cc2C(=O)N([C@@H](C)CO)C[C@H]1C | · | 1 | · | · | 6 | ·
O=[N+]([O-])c1ccc(Sc2n[nH]c(-c3ccc(Cl)cc3Cl)n2)nc1 | · | · | 15 | -2 | · | 43*
CC(=O)c1ccc(Nc2nc3ccccc3nc2NS(=O)(=O)c2cccs2)cc1 | -1 | 0 | -8 | 0 | -2 | 0
CCn1nc(C)c(CN2CCC(Oc3ccc(C(=O)N4CCCC4)cc3)CC2)c1C | -1 | -5 | -4 | 4 | 3 | 51*
O=S1(=O)CC/C(=N\Nc2ccccc2)c2ccsc21 | -1 | 0 | -3 | 1 | 1 | 33*
Cc1cc(Nc2ccccc2Cl)nc(-c2ccccc2O)n1 | · | 1 | 13 | 0 | 10 | 57*
O=C(C[C@H]1CC[C@H]2[C@@H](COC[C@@H](O)CN2CC2CCOCC2)O1)N1CCOCC1 | · | 0 | · | · | -5 | ·
CO[C@H]1CN(C)C(=O)c2ccc(NS(C)(=O)=O)cc2OC[C@H](C)N(C(=O)C2CCCC2)C[C@H]1C | · | 2 | · | · | -1 | ·
CNC(=O)c1cn(-c2ccc(Cl)cc2)c(=O)c2ccccc12 | · | -1 | 4 | 1 | 3 | 48*
Cc1ccc(CSCC(=O)N2CCCC2)cc1 | -2 | 1 | -1 | 2 | 0 | -22
COCC(=O)N(C)C[C@H]1Oc2cc(C#CC(C)(C)O)ccc2S(=O)(=O)N([C@@H](C)CO)C[C@@H]1C | · | 1 | · | · | 47* | ·
COc1ccc(C(=O)Nc2ccc(S(=O)(=O)N3CCOCC3)cc2)cc1[N+](=O)[O-] | -2 | 4 | -4 | 0 | -17 | -5
SMILES | CAL PDZ FP-1 | ERAP1 inh | PDI turbidity | Rin1 Abl inh | ERp5 block | CAL PDZ FP-2
CCCN(CC(=O)Nc1ccccc1OC)C(=O)CSC(=S)N1CCCC1 | 0 | 2 | -4 | 2 | -3 | 60*
COc1ccc(Br)cc1CN(C)C(=O)c1ccncc1 | 0 | -1 | 4 | -1 | 5 | +
Cc1ccc(NC(=O)c2ccc(-n3cncn3)c([N+](=O)[O-])c2)cc1 | -3 | · | 8 | 1 | · | 0
NC(=NCCc1ccc(Cl)cc1)NS(=O)(=O)c1ccccc1 | 0 | 1 | -4 | -3 | -1 | ·
Cc1cccc2cc(-c3nc4ccc(C(=O)O)cc4[nH]3)c(=O)oc12 | · | · | 11 | 0 | · | 81*
CC(=O)Nc1ccc(S(=O)(=O)Nc2nc(C)nc3sc4c(c23)CCC4)cc1 | -1 | 1 | 1 | -1 | 1 | 12
COC(=O)[C@@H]1C[C@@H](C(=O)O)[C@H](C)C1(C)C | 1 | -3 | -10 | -2 | 2 | 43*
NC(=O)c1nsc(C(=O)N(c2ccccc2)C(C(=O)NCC2CCCO2)c2ccc(F)cc2)c1N (centres undefined) | 0 | 1 | -7 | 1 | -9 | ·
CC1CCC(NC(=O)c2nn(C)c3c2CSc2ccccc2-3)CC1 (centres undefined) | -2 | 1 | 0 | 3 | 3 | 70*
O=C1c2c(O)cc(O)cc2O[C@@]12c1c(cc(O)c3c1O[C@H](c1ccc(O)cc1)[C@@H](O)C3)O[C@@H]2c1ccc(O)cc1 | -1 | 9 | 41* | 4 | 0 | -6
COCC(=O)N(C)C[C@@H]1Oc2cc(C#CC(C)(C)O)ccc2S(=O)(=O)N([C@H](C)CO)C[C@H]1C | · | 0 | · | · | -37 | ·
Cc1ccccc1C(=O)c1ccccc1C(=O)c1ccccc1 | 0 | 2 | -4 | 1 | -1 | 86*
O=C(c1cccc(F)c1)N1CC(=O)N2[C@H](C1)[C@H](c1ccc(/C=C/c3ccccc3)cc1)[C@@H]2CO | · | -4 | · | · | 1 | ·
O=C(O)Cc1sc(Nc2cccc3ccccc23)nc1-c1ccc(Cl)cc1 | · | -1 | -1 | 3 | 2 | 62*
O=C(Oc1ccc(O)cc1)C12CC3CC(CC(C3)C1)C2 | 0 | 1 | 65* | -1 | -1 | ·
